We go through two molecules from ChEMBL document CHEMBL1255474, “Impact of different carbapenems and regimens of administration on resistance emergence for three isogenic Pseudomonas aeruginosa strains with differing mechanisms of resistance” (2010).

Assay [1] concerns Pseudomonas aeruginosa. Description: Antimicrobial activity against Pseudomonas aeruginosa PAO1 expressing derepressed chromosomal AmpC mutant by broth macrodilution method. It is filed as functional.
The subject of assay [2] is Pseudomonas aeruginosa. In words: Antimicrobial activity against wild type Pseudomonas aeruginosa PAO1 by broth macrodilution method. Type of assay: functional.
Assay [3] has as its system Pseudomonas aeruginosa. Description: Antimicrobial activity against oprD-deficient Pseudomonas aeruginosa PAO1 by broth macrodilution method. Type of assay: functional.
The subject of assay [4] is Pseudomonas aeruginosa. In words: Antimicrobial activity against oprD-deficient Pseudomonas aeruginosa PAO1 in hollow fiber system based pharmacokinetic-pharmacodynamic model assessed as reduction in bacterial count at 1 g administered at 1 hr infusion regimen every 8 hrs by time-kill assay. It is filed as functional. Summed up:
(§1)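 Hollow-fiber PK/PD model at 35°C, humidified. 15 ml late-log Mueller-Hinton II culture (circa 1 × 10^8 CFU/ml) per cartridge. Drug injected into the central reservoir by 0.5–4 h infusion every 6 or 8 h, run for 10 days. Samples taken at 0, 0.17, 1, 2, 3, 4, 6, 8 and 10 days, centrifuged and resuspended in saline to limit carryover. Counted on drug-free Mueller-Hinton II agar after 24 h at 35°C. Cell kill taken from counts at 24 h of exposure.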

In assay [5] the test system is Pseudomonas aeruginosa. Description: Antimicrobial activity against oprD-deficient Pseudomonas aeruginosa PAO1 in hollow fiber system based pharmacokinetic-pharmacodynamic model assessed as reduction in bacterial count at 500 mg administered at 1 hr infusion regimen every 8 hrs by time-kill assay. It is filed as functional. The procedure, abridged: as §1
The subject of assay [6] is Pseudomonas aeruginosa. Description: Antimicrobial activity against wild type Pseudomonas aeruginosa PAO1 in hollow fiber system based pharmacokinetic-pharmacodynamic model assessed as reduction in bacterial count at 500 mg administered at 1 hr infusion regimen every 8 hrs by time-kill assay. Type of assay: functional. The procedure, abridged:
as §1

For assay [7], the system named is Pseudomonas aeruginosa. Description: Antimicrobial activity against wild type Pseudomonas aeruginosa PAO1 in hollow fiber system based pharmacokinetic-pharmacodynamic model assessed as reduction in bacterial count at 1 g administered at 4 hrs infusion regimen every 8 hrs by time-kill assay. It is filed as functional. The procedure, abridged: as §1
Assay [8] relates to Pseudomonas aeruginosa. In words: Antimicrobial activity against oprD-deficient Pseudomonas aeruginosa PAO1 in hollow fiber system based pharmacokinetic-pharmacodynamic model assessed as reduction in bacterial count at 1 g administered at 4 hrs infusion regimen by time-kill assay. It is filed as functional. Summed up:
as §1

The subject of assay [9] is Pseudomonas aeruginosa. In words: Antimicrobial activity against wild type Pseudomonas aeruginosa PAO1 in hollow fiber system based pharmacokinetic-pharmacodynamic model assessed as reduction in bacterial count at 500 mg administered at 4 hrs infusion regimen every 8 hrs by time-kill assay. It is filed as functional. The procedure, abridged: as §1
The test system of assay [10] is Pseudomonas aeruginosa. In words: Antimicrobial activity against oprD-deficient Pseudomonas aeruginosa PAO1 in hollow fiber system based pharmacokinetic-pharmacodynamic model assessed as reduction in bacterial count at 1 g administered at 4 hrs infusion regimen every 8 hrs by time-kill assay. It is filed as functional, organism-based. Summed up: as §1

Values after ≈ are worked out from the molar mass of the structure shown. Active and inactive are the calls of the source. The calls are words filed in the database; no cut-off is given here.

With `C[C@@H](O)[C@H]1C(=O)N2C(C(=O)O)=C(SCCNC=N)C[C@H]12` [IMIPENEM ANHYDROUS], the MIC worked out at 2 mg/L (≈ 6.68 µM) against Pseudomonas aeruginosa [1], 2 mg/L (≈ 6.68 µM) with Pseudomonas aeruginosa [2] and 16 mg/L (≈ 53.4 µM) against Pseudomonas aeruginosa [3].
As for `C[C@@H](O)[C@H]1C(=O)N2C(C(=O)O)=C(S[C@@H]3CN[C@H](CNS(N)(=O)=O)C3)[C@H](C)[C@H]12` [DORIPENEM], the log10CFU/ml was determined as 3.47 in the assay on Pseudomonas aeruginosa [4]; 3.12 in the assay on Pseudomonas aeruginosa [5]; 3.71 in the assay on Pseudomonas aeruginosa [6]; 5.4 in the assay on Pseudomonas aeruginosa [7]; 4.24 in the assay on Pseudomonas aeruginosa [8]; 4.07 with Pseudomonas aeruginosa [9]. The MIC in the assay with Pseudomonas aeruginosa [1] came to 2 mg/L (≈ 4.76 µM); in the assay on Pseudomonas aeruginosa [2], 1 mg/L (≈ 2.38 µM); with Pseudomonas aeruginosa [3], 2 mg/L (≈ 4.76 µM). For the same molecule, in the assay with Pseudomonas aeruginosa [10], the outcome was Active.

In general, MIC refers to the least concentration at which growth counts as inhibited. A high value points to a need for much substance.
